Source: ChEMBL document CHEMBL1150418, “Discovery of potent furan piperazine sodium channel blockers for treatment of neuropathic pain” (Bioorg Med Chem, 2008)
pIC50: −log10 of the molar value.

Target: Sodium channel protein type 10 subunit alpha (Rattus norvegicus) (UniProt Q62968)
Experiment: Blockade of Nav1.8 channel in rat dorsal root ganglion neurons assessed as inhibition of TTX-R current at 3 uM by whole cell patch clamp technique
Format: tissue-based
In short: (§1)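 Whole-cell voltage clamp of TTX-resistant currents in dissociated rat DRG neurons. Pipette (mM): CsF 135, NaCl 5, CsCl 10, EGTA 5, HEPES 10, pH 7.2. Bath (mM): NaCl 22, choline Cl 110, CaCl2 1.8, MgCl2 0.8, HEPES 10, glucose 5, pH 7.4. Inactivated-state protocol with pre-pulse at V1/2 (−40 mV). Mean ± SEM of two to six determinations.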

Sodium channel protein type 10 subunit alpha (Rattus norvegicus), sequence (Q62968 whole entry, looked up): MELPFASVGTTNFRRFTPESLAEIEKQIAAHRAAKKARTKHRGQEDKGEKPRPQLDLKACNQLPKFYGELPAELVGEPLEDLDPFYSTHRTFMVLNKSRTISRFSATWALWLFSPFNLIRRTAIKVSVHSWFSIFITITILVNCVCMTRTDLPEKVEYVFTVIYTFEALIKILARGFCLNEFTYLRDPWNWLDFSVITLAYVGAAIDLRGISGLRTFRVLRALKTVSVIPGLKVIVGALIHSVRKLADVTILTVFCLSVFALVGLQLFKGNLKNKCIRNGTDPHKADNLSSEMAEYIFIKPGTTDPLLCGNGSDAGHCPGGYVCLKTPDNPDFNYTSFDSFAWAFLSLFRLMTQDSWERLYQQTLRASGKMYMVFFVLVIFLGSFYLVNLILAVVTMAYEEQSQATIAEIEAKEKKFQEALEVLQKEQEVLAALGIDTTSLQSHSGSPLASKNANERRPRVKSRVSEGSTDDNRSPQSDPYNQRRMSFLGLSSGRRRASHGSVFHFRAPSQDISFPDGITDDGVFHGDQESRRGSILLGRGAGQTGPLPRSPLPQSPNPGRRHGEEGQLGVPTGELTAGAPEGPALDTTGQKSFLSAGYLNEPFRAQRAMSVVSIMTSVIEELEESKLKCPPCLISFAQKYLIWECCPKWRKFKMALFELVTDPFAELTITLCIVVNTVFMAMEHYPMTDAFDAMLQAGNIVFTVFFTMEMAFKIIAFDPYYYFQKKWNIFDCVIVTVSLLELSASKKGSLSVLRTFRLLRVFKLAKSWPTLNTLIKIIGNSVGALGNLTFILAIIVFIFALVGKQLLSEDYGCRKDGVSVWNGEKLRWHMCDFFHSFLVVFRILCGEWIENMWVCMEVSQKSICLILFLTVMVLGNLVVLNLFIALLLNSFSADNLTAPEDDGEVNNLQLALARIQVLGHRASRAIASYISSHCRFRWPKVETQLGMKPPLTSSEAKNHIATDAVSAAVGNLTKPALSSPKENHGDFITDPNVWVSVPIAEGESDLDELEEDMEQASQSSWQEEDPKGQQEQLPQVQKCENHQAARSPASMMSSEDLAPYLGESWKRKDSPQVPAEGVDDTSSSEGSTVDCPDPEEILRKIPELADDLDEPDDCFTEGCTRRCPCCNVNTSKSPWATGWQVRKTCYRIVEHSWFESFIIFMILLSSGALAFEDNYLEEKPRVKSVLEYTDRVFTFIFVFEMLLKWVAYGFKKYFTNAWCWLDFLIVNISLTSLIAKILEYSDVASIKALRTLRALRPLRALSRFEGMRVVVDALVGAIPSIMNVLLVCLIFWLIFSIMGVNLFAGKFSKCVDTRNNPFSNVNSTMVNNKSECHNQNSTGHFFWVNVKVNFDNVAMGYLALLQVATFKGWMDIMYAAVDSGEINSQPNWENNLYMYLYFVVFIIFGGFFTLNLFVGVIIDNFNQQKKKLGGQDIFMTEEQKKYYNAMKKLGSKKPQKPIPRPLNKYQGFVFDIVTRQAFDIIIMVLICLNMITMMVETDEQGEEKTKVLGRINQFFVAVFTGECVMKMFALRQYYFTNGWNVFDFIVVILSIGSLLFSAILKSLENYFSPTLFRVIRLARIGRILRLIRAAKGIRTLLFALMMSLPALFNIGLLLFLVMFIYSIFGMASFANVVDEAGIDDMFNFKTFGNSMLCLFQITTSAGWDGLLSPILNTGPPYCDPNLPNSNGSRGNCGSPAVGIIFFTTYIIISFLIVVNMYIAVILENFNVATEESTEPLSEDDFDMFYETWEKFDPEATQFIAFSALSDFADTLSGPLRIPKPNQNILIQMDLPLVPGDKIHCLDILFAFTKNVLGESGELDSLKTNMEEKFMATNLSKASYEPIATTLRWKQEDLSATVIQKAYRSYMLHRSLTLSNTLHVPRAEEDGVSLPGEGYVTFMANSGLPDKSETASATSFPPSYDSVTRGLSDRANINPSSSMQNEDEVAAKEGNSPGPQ

inhibition | SMILES
31% | CN1CCN(C(=O)c2ccc(-c3ccc(Cl)cc3)o2)CC1

Target: Sodium channel protein type 10 subunit alpha (Rattus norvegicus) (UniProt Q62968)
Experiment: Blockade of Nav1.8 channel in rat dorsal root ganglion neurons assessed as inhibition of TTX-R current at 1 uM by whole cell patch clamp technique
Format: tissue-based
In short: as §1

inhibition | SMILES
90% | CN1CCN(C(=O)c2ccc(-c3ccc(Oc4ccccc4)cc3)o2)CC1
55% | CN1CCN(C(=O)c2ccc(-c3ccc(C(C)(C)C)cc3)o2)CC1

Target: T1, Sodium channel protein type 10 subunit alpha (Homo sapiens, UniProt Q9Y5Y9)
Experiment: Inhibition of human recombinant Nav1.8 channel expressed in HEK293 cells at 0.3 uM by whole cell voltage clamp technique
Format: cell-based
In short: (§2)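 HEK293 cells stably expressing recombinant human sodium channels, grown in high-glucose DMEM, 10% FBS, 2 mM sodium pyruvate, G418. Whole-cell voltage clamp; pipettes 0.8–2.5 MΩ; internal (mM) 135 CsF, 10 CsCl, 5 EGTA, 5 NaCl, 10 HEPES, pH 7.3 with CsOH. Holding pre-pulse set at midpoint of steady-state inactivation for each subtype.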

inhibition | SMILES
87% | CN1CCN(C(=O)c2ccc(-c3ccc(Oc4ccccc4)cc3)o2)CC1
32% | CN1CCN(C(=O)c2ccc(-c3ccc(C(C)(C)C)cc3)o2)CC1

Second part, the compound before the results:

SMILES | inhibition
O=C(c1ccc(-c2ccc(Cl)cc2Cl)o1)N1CCN(C2CCCCC2)CC1 | 12%
O=C(c1ccc(-c2ccc(OC(F)(F)F)cc2)o1)N1CCN(C2CCCCC2)CC1 | 89%

Target: Sodium channel protein type 10 subunit alpha (Rattus norvegicus) (UniProt Q62968)
Experiment: Blockade of Nav1.8 channel in rat dorsal root ganglion neurons assessed as inhibition of TTX-R current at 0.3 uM by whole cell patch clamp technique
Format: tissue-based
In short: as §1

inhibition | SMILES
52% | O=C(NCCCN1CCCCC1)c1ccc(-c2ccc(Cl)cc2)o1
65% | CN(C)CC(C)(C)CNC(=O)c1ccc(-c2ccc(Cl)cc2)o1
51% | CN1CCC(NC(=O)c2ccc(-c3ccc(Cl)cc3)o2)CC1
59% | O=C(NCCN1CCCCC1)c1ccc(-c2ccc(Cl)cc2)o1

Target: Sodium channel protein type 10 subunit alpha (Mus musculus, UniProt Q6QIY3)
Sequence (Q6QIY3 whole entry): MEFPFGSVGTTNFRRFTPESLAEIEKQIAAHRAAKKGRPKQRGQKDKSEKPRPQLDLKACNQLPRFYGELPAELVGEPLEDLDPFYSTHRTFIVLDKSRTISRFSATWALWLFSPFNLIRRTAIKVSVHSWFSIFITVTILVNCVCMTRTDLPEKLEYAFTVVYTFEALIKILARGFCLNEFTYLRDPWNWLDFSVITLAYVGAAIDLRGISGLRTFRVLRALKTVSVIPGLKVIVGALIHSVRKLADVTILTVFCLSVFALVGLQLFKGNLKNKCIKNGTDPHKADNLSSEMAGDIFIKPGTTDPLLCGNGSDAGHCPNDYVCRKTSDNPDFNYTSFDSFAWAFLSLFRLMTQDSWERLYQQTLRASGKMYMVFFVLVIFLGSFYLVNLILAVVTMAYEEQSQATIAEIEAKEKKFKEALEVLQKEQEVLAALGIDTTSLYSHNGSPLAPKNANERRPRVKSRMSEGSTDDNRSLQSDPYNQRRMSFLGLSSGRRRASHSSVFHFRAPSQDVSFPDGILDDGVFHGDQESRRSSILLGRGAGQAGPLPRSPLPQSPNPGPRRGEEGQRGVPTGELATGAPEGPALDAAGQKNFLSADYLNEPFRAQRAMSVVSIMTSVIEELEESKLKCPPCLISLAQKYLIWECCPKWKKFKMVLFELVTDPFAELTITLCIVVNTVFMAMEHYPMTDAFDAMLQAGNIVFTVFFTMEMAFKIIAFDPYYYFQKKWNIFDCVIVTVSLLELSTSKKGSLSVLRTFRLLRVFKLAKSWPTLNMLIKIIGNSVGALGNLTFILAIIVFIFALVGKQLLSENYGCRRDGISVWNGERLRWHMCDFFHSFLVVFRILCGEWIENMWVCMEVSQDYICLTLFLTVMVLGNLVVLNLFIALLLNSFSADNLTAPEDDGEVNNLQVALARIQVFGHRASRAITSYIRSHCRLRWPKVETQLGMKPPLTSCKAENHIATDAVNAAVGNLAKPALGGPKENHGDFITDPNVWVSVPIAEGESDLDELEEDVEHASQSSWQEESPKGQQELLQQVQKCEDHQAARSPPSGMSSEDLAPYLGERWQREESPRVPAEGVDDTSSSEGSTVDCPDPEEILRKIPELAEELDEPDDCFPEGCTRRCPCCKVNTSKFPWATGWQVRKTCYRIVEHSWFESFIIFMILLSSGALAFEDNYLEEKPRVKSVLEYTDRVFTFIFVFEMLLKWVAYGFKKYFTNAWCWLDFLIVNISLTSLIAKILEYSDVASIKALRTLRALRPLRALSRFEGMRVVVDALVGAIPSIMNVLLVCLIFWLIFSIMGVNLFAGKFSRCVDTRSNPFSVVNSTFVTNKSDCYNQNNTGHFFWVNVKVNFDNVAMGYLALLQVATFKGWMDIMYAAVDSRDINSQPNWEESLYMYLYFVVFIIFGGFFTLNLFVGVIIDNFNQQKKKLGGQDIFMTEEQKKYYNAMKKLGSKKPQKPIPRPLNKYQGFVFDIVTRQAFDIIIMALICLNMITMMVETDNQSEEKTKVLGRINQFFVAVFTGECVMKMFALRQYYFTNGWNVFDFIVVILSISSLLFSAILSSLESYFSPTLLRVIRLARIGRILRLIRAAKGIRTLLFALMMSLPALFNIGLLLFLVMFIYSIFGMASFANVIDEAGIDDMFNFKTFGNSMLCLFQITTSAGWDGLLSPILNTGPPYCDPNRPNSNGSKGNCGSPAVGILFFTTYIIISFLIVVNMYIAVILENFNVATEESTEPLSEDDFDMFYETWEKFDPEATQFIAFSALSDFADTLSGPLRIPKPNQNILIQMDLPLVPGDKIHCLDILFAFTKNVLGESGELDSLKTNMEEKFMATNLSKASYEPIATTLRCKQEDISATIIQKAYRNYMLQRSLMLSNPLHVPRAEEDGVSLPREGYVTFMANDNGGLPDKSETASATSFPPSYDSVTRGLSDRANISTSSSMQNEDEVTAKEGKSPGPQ
Experiment: Inhibition of mouse recombinant Nav1.8 channel expressed in HEK293 cells by isotopic efflux assay
Format: cell-based

pIC50 | SMILES
5.00 | CN1CCN(C(=O)c2ccc(-c3ccc(Cl)cc3)o2)CC1
4.49 | O=C(c1ccc(-c2ccc(Cl)cc2)o1)N1CCOCC1
4.85 | O=C(c1ccc(-c2ccc(Cl)cc2)o1)N1CCN(c2cccc(C(F)(F)F)c2)CC1

The next lines start with the compound.

SMILES | pIC50
O=C(NCCCN1CCCCC1)c1ccc(-c2ccc(Cl)cc2)o1 | 5.80
CN(C)CC(C)(C)CNC(=O)c1ccc(-c2ccc(Cl)cc2)o1 | 5.62
CN1CCC(NC(=O)c2ccc(-c3ccc(Cl)cc3)o2)CC1 | 5.72
O=C(NCCN1CCCCC1)c1ccc(-c2ccc(Cl)cc2)o1 | 6.05

Target: T1, Sodium channel protein type 10 subunit alpha
Experiment: Inhibition of human recombinant Nav1.8 channel expressed in HEK293 cells at 0.1 uM by whole cell voltage clamp technique
Format: cell-based
In short: as §2

inhibition | SMILES
35% | CN1CCN(C(=O)c2ccc(-c3ccc(Oc4ccccc4)cc3)o2)CC1
42% | O=C(c1ccc(-c2ccc(OC(F)(F)F)cc2)o1)N1CCN(C2CCCCC2)CC1
29% | O=C(NCCN1CCCCC1)c1ccc(-c2ccc(Cl)cc2)o1

Target: Sodium channel protein type 10 subunit alpha (Rattus norvegicus) (UniProt Q62968)
Experiment: Blockade of Nav1.8 channel in rat dorsal root ganglion neurons assessed as inhibition of TTX-R current at 0.1 uM by whole cell patch clamp technique
Format: tissue-based
In short: as §1

inhibition | SMILES
55% | CN1CCN(C(=O)c2ccc(-c3ccc(Oc4ccccc4)cc3)o2)CC1
